Calls of active or inactive are those of the source. The rule behind the calls is not given here. *1 amine or outer side, *2 acyl side, *3 side chain or, on linkers, in order; H or OH if unused. Where a SMILES comes first, the peptide text is derived from it. Bridges are numbered along the chain shown (N, C = ends). Roman numbers before positions name the chains, in order. [ ]: non-standard residue; d: D form. Actinocin(1to9) = Cc1c2oc3c(C)ccc(C(=O)[*:2])c3nc-2c(C(=O)[*:1])c(N)c1=O; NMeV = CN[C@H](C(=O)O)C(C)C; Sar = CNCC(=O)O
Tests used:
[1] = system: CCRF-CEM; assay: Cytotoxicity against human CCRF-CEM cells after 72 hrs; type: functional, cell-based
Summary of the method: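 CCRF-CEM human leukaemia cells exposed to agents for 72 h at 37 °C in RPMI 1640 with 10% foetal bovine serum. Cells counted with a Coulter Counter, duplicates per concentration, experiment repeated ≥3 times; IC50 from curve fitting.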

[2] = system: CCRF-CEM; assay: Cell cycle arrest in human CCRF-CEM cells assessed as accumulation at G2/M phase at 10 times IC50 after 24 hrs by flow cytometry; type: functional
Summary of the method: (§1)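 CCRF-CEM cells seeded at 1 × 10^5 per ml in flasks and grown 24 h. Drug then added at 1×, 2×, 5× or 10× the measured 72 h IC50 and cells incubated a further 24 h; untreated controls. Cells washed in PBS, fixed in ice-cold ethanol, stained with propidium iodide and analysed by flow cytometry for % cells at G2/M.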

[3] = system: Escherichia coli; assay: Binding affinity to Escherichia coli pBR322 DNA assessed as equivalence binding ratio by agarose gel electrophoresis
Summary of the method: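 Supercoiled pBR322 closed circular DNA (150 ng, 23.6 µM bp) mixed with dimer in tris acetate buffer pH 7.5, 40 mM for Pip dimers and 10 mM for NMP dimers; 1 h dark incubation at room temperature; 0.8% agarose gel, 74 V (5 V/cm), 1 h 15 min. Equivalence ratio in base-pair units, taken where supercoiling is removed and closed and nicked circles co-migrate; ≥3 titrations.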

[4] = system: CCRF-CEM; assay: Cell cycle arrest in human CCRF-CEM cells assessed as accumulation at G2/M phase after 24 hrs by flow cytometry; type: functional, cell-based; summary of the method: as §1
[5] = system: CCRF-CEM; assay: Cell cycle arrest in human CCRF-CEM cells assessed as accumulation at G2/M phase at 1 time IC50 after 24 hrs by flow cytometry; type: functional; summary of the method: as §1
[6] = system: CCRF-CEM; assay: Cell cycle arrest in human CCRF-CEM cells assessed as accumulation at G2/M phase at 5 times IC50 after 24 hrs by flow cytometry; type: functional; summary of the method: as §1

| Ratio [3] | Compound | IC50 [1] [nM] | Activity [2] [%] | Activity [4] | Activity [5] [%] | Activity [6] [%] |
| --- | --- | --- | --- | --- | --- | --- |
| 0.11 | CN1CCC(NC(=O)c2cccc3c(NCCNCCNCCNc4c5ccccc5nc5c(C(=O)NC6CCN(C)CC6)cccc45)c4ccccc4nc23)CC1 | 1100 | 40 |  |  |  |
| 0.175 | CN1CCC(NC(=O)c2cccc3c(NCCCCCCCCNc4c5ccccc5nc5c(C(=O)NC6CCN(C)CC6)cccc45)c4ccccc4nc23)CC1 | 130 | 43 |  |  |  |
| 0.21 | CN1CCC(NC(=O)c2cccc3c(NCCCCNCCCNc4c5ccccc5nc5c(C(=O)NC6CCN(C)CC6)cccc45)c4ccccc4nc23)CC1 | 340 |  |  |  |  |
| 0.14 | O=C(NCCN1CCCCC1)c1cccc2c(NCCCNCCCNc3c4ccccc4nc4c(C(=O)NCCN5CCCCC5)cccc34)c3ccccc3nc12 | 260 |  | inactive |  |  |
| 0.25 | CN1CCC(NC(=O)c2cccc3c(NCCCCCCNc4c5ccccc5nc5c(C(=O)NC6CCN(C)CC6)cccc45)c4ccccc4nc23)CC1 | 210 |  |  |  |  |
| 0.24 | CN1CCC(NC(=O)c2cccc3c(NCCCNCCCNc4c5ccccc5nc5c(C(=O)NC6CCN(C)CC6)cccc45)c4ccccc4nc23)CC1 | 680 | 50 |  |  |  |

More lines, now with the values behind:

| Compound | Ratio [3] | IC50 [1] [nM] | Activity [2] [%] | Activity [4] | Activity [5] [%] | Activity [6] [%] |
| --- | --- | --- | --- | --- | --- | --- |
| O=C(NCCN1CCCCC1)c1cccc2c(NCCCCCCCCNc3c4ccccc4nc4c(C(=O)NCCN5CCCCC5)cccc34)c3ccccc3nc12 | 0.16 | 99 |  | inactive |  |  |
| O=C(NCCN1CCCCC1)c1cccc2c(NCCN3CCN(CCNc4c5ccccc5nc5c(C(=O)NCCN6CCCCC6)cccc45)CC3)c3ccccc3nc12 | 0.13 | 130 |  | inactive |  |  |
| CN(C)CCNC(=O)c1cccc2c(N)c3ccccc3nc12 |  | 120 | 61 |  |  |  |
| Cc1c2oc3c(C)ccc(C(=O)N[C@@H]4C(=O)N[C@H](C(C)C)C(=O)N5CCC[C@H]5C(=O)N(C)CC(=O)N(C)[C@@H](C(C)C)C(=O)O[C@@H]4C)c3nc-2c(C(=O)N[C@@H]2C(=O)N[C@H](C(C)C)C(=O)N3CCC[C@H]3C(=O)N(C)CC(=O)N(C)[C@@H](C(C)C)C(=O)O[C@@H]2C)c(N)c1=O [DACTINOMYCIN] (I: T[dV]P[Sar][NMeV] / II: T[dV]P[Sar][NMeV]; ester I:1-I:C, II:1-II:C; linker I:N-II:N via Actinocin(1to9)) |  | 1.6 |  | inactive |  |  |
| O=C(NCCN1CCCCC1)c1cccc2c(NCCNCCNCCNc3c4ccccc4nc4c(C(=O)NCCN5CCCCC5)cccc34)c3ccccc3nc12 | 0.16 | 270 |  | inactive |  |  |
| COc1cc(NS(C)(=O)=O)ccc1Nc1c2ccccc2nc2ccccc12 [AMSACRINE] |  | 130 |  |  | 68 |  |
| O=C(NCCN1CCCCC1)c1cccc2c(NCCCCNCCCNc3c4ccccc4nc4c(C(=O)NCCN5CCCCC5)cccc34)c3ccccc3nc12 | 0.135 | 230 |  | inactive |  |  |
| O=C(NCCN1CCCCC1)c1cccc2c(NCCCCCCNc3c4ccccc4nc4c(C(=O)NCCN5CCCCC5)cccc34)c3ccccc3nc12 | 0.14 | 200 |  | inactive |  |  |
| CN1CCC(NC(=O)c2cccc3c(NCCN4CCN(CCNc5c6ccccc6nc6c(C(=O)NC7CCN(C)CC7)cccc56)CC4)c4ccccc4nc23)CC1 |  | 800 |  |  |  | 52 |

— ChEMBL document CHEMBL1149875, “DNA threading bis(9-aminoacridine-4-carboxamides): effects of piperidine sidechains on DNA binding, cytotoxicity and cell cycle arrest” (Bioorg Med Chem, 2008)
